# Compounds with a hit are over-represented: about 3.1% of the library has one in this group of screens.
# Cneo AK release = Cryptococcus neoformans lysis via adenylate kinase release; 360,000 compounds, 0.2% hits; C. neoformans lysis, adenylate kinase release luminescence, 4 h; normalised: neutral wells 0, clomiphene wells 100; lysis activity, % at 15 µM;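 active = mean lysis activity across replicates of at least 80%, whatever share of replicates individually reach that level; inactive = mean lysis activity below 80%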
#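 Schedule: static 4 h at 37 °C with compound, 1 h detection; system: C. neoformans cells; benchmarks: Clomiphene as positive control; buffer or medium: fresh YPD medium; measure: luminescence rise reflecting yeast cell lysis; measured by: luminescent adenylate kinase detection reagent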
# Env fusion inh = blocks HIV Env-driven cell-cell fusion; HeLa-JRFL Env/CEM21 cell fusion, luciferase; inhibition, % at 12.3 µM; 360,000 compounds, 1.1% hits;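 active = mean replicate inhibition score of at least 50 and every replicate individually at or above 50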;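 also: 0% = plate neutral controls and 100% = maraviroc near 300 nM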
# CFTR F508del cor = CFTR F508del correction in bronchial cells. CFBE cells, YFP halide quenching; stimulated with forskolin plus potentiator P3; % fluorescence drop versus neutral controls. activity (quench increase), % at 7.58 µM. 350,000 compounds, 0.36% hits. AID 720511;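 active = mean added fluorescence quench of at least 8% versus neutral control, with both replicates also reaching 8%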;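 also: cells transiently co-express mutant CFTR-F508del with the halide-sensitive YFP; corrector assay measuring rescue of mutant channel to the surface after 24 h compound exposure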
# rRNA inh HTS = selective bacterial rRNA inhibition in E. coli | E. coli WT GFP vs humanized-ribosome RFP mutants, fluorescence, 24 h; active compounds read low; DMSO median 0, no signal -100 | GFP signal change (wild-type ribosome), % (no concentration beside the values) | 350,000 compounds, 1.6% hits;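 active = significant combined selectivity score with lowered wild-type GFP, culture density cut under 30%, mutant RFP and density less affected; inactive = any of these conditions unmet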
# miR122 inh = blocks miR-122 activity in Huh7 sensor cells | Huh7 miR-122 Renilla luciferase sensor, 48 h; neutral wells = 0, positive control = 100 | activation (reporter increase), % at 12.5 µM | 340,000 compounds, 0.3% hits;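 active = mean replicate activation score at least 90 and every replicate individually at or above 90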;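 also: higher luciferase means less miR-122 activity so hits act as miR-122 inhibitors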
# INS-1E GSIS act = GLuc luminescence reporter in INS-1E cells, primary screen for activators of glucose-dependent secretion of insulin. AID 743287. INS-1E GLuc reporter insulin secretion, 2-3 h. activation, % at 16.6 µM. 370,000 compounds, 0.61% hits;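 active = lowest replicate activation of at least 40%, so every replicate reaches that level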;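 also: 0% = median of neutral control wells and 100% = median of IBMX positive control wells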
# An asterisk follows results filed as active; / = not tested or not shown; [ ] = another dose, or the depositor's remark.
SMILES,Cneo AK release,Env fusion inh,CFTR F508del cor,rRNA inh HTS,miR122 inh,INS-1E GSIS act
C=CCNC(=O)/C(C#N)=C/c1c(N(Cc2ccccc2)Cc2ccccc2)nc2ccccn2c1=O,-2,23,-1,-13,36,-11
COc1cc(/C=C2/SC(=S)N(Cc3ccccc3)C2=O)cc(Cl)c1O,-4,-13,8.1*,25,-10,-37
COc1cc(-c2noc(C)c2C#Cc2ccsc2)cc(OC)c1OC,-2,-36,11*,-4,/,2
CCn1c(Cl)c(C=O)s/c1=N\S(=O)(=O)c1ccccc1,-9,-43,-4,5,-72,58*
C[C@H](CO)N1C[C@H](C)[C@H](CN(C)S(=O)(=O)c2ccccc2)Oc2ccc(NC(=O)Cn3cnnn3)cc2CC1=O,2,65*[16.7 µM],-2,1,6[16.7 µM],3
Oc1nc(Nc2cccc(Cl)c2)sc1/C=C1\C=Nc2ccccc21,-4,8,1,-14,22,34
COc1ccc(S(=O)(=O)N2CCCCC2)cc1NC(=O)CN(Cc1ccco1)Cc1ccco1,-1,76*,4,1,5,-8
O=C(CCc1nc(-c2ccccc2F)no1)Nc1cccnc1,-2,59*,0,4,/,17
COc1ccc(C2N(C(C)=O)CCN2S(=O)(=O)c2ccc(C)cc2)cc1 (stereo not given),0,0,4,3,6,6
O=C(NC[C@@H]1[C@H](c2ccccc2)[C@@H](CO)N1C(=O)Cc1cccnc1)C1CC1,36,/,0,2,-7[16.7 µM],14
CCOC(=O)c1cc([N+](=O)[O-])c([N+](=O)[O-])cc1NC(C)=O,-5,/,-1,-7,-5,61*
CC1=C(C(=O)OCC(Br)(Br)Br)C(c2cccc([N+](=O)[O-])c2)NC(=O)N1CCCC(=O)O (stereo not given),2,7,0,-20*,/,-9
Cc1nn(Cc2ccc(C(=O)Nc3ccccc3F)cc2)c(C)c1Cl,0,3,-1,-24*,/,2
N#Cc1ccc(C(=O)N2CCC3CC2c2cc(-c4ccc(F)cc4)ccc23)cc1 (stereo not given),5,6,-3,-26*,7,-13
CCc1nc(NCc2cccs2)c2nnn(Cc3ccccc3)c2n1,1,19,0,5,-2,1
C(=N\Nc1nc2ccccc2[nH]1)/c1ccccn1,/,20,0,12,/,4
Cc1ccc(C#N)c(SCc2ccccc2F)n1,-3,-4,-3,-25*,-4,10
COc1ccc(S(=O)(=O)N2CCCCC2)cc1NC(=O)CN(C)C1CCCCC1,4,24,-2,-12,-8,-17
Cc1ccc2oc(C(=O)NCc3ccc(S(N)(=O)=O)cc3)cc(=O)c2c1,1,19,1,7,-23,-6
CCc1nc2ccc(C(=O)NCCN3CCNC3=O)cn2c1N(CC)Cc1cccc(Br)c1,-1,72*,-2,-15,1,6
CCS(=O)(=O)Nc1ccc2c(c1)C(=O)N(C)C[C@@H](OC)[C@@H](C)CN(C)[C@@H](C)CO2,55,3[16.7 µM],3,3,7[16.7 µM],6
CCOc1nc(NC(=O)NS(=O)(=O)Oc2ccccc2Cl)nc(-c2ccccc2)n1,0,-15,/,/,1,60*
CN(C)CC#Cc1ccc([C@@H]2[C@@H](CO)N3CCCCN(C(=O)Nc4ccc(F)cc4)C[C@H]23)cc1,-1,/,0,1,3[16.7 µM],3
C[C@@H]1CCCCO[C@@H](CN(C)Cc2ccc(C(F)(F)F)cc2)[C@H](C)CN([C@H](C)CO)C(=O)c2cc(NC(=O)Nc3ccc(F)cc3)ccc2O1,0,60*[16.7 µM],-1,-2,-7[16.7 µM],-14
Cc1ccc(S(=O)(=O)N2CCCCC2)cc1NC(=O)COC(=O)C1CC2C=CC1C2 (stereo not given),2,-3,/,/,-4,-7
C[C@@H]1CCCCO[C@@H](CN(C)C(=O)CCC(F)(F)F)[C@@H](C)CN([C@H](C)CO)C(=O)c2cc(NC(=O)c3ccncc3)ccc2O1,-12,3[16.7 µM],0,0,13[16.7 µM],16
